Test results published in ChEMBL document CHEMBL1149892, “Structure-antifungal activity relationship of His-Phe-Arg-Trp-Gly-Lys-Pro-Val-NH2 and analogues” (2008).

Experiments:
Assay type in all cases: functional
[1] = system: Candida albicans; experiment: Antifungal activity against Candida albicans 10231 at 200 uM after 24 hrs relative to amphotericin B
Procedure, shortened: (§1)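 Broth microdilution in RPMI-1640. Peptides come from DMSO stocks, final DMSO ≤2%, at final 200 and 100 μM. Inoculum is 1–5 × 10^3 CFU/mL from strains grown 24 h at 35 °C on Sabouraud-chloramphenicol agar. […] Growth control carries matched DMSO; amphotericin B defines 100% inhibition. Run in duplicate.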

[2] = system: Cryptococcus neoformans; experiment: Antifungal activity against Cryptococcus neoformans ATCC 32264 at 1.62 uM after 48 hrs relative to amphotericin B; settings: ATCC 32264, 48 h
Procedure, shortened: (§2)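 Microplate assay in RPMI-1640 with DMSO-dissolved peptide, final DMSO ≤2%. Inoculum is 1–5 × 10^3 CFU/mL from slants grown 24 h at 35 °C. Plates are held 48 h at 35 °C in a moist, dark chamber and read at OD405. Inhibition is taken against a DMSO-matched growth control after sterility-well subtraction; amphotericin B is set as 100%. Duplicate determinations.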

[3] = system: Candida tropicalis; experiment: Antifungal activity against Candida tropicalis C 131 at 200 uM after 24 hrs relative to amphotericin B; procedure, shortened: as §1
[4] = system: Cryptococcus neoformans; experiment: Antifungal activity against Cryptococcus neoformans ATCC 32264 at 100 uM after 48 hrs relative to amphotericin B; settings: ATCC 32264, 48 h; procedure, shortened: as §2
[5] = system: Cryptococcus neoformans; experiment: Antifungal activity against Cryptococcus neoformans ATCC 32264 at 200 uM after 48 hrs relative to amphotericin B; settings: ATCC 32264, 48 h; procedure, shortened: as §2
[6] = system: Cryptococcus neoformans; experiment: Antifungal activity against Cryptococcus neoformans ATCC 32264 at 0.40 uM after 48 hrs relative to amphotericin B; settings: ATCC 32264, 48 h; procedure, shortened: as §2
[7] = system: Candida tropicalis; experiment: Antifungal activity against Candida tropicalis C 131 at 100 uM after 24 hrs relative to amphotericin B; procedure, shortened: as §1
[8] = system: Cryptococcus neoformans; experiment: Antifungal activity against Cryptococcus neoformans ATCC 32264 at 3.25 uM after 48 hrs relative to amphotericin B; settings: ATCC 32264, 48 h; procedure, shortened: as §2
[9] = system: Cryptococcus neoformans; experiment: Antifungal activity against Cryptococcus neoformans ATCC 32264 at 6.25 uM after 48 hrs relative to amphotericin B; settings: ATCC 32264, 48 h; procedure, shortened: as §2
[10] = system: Cryptococcus neoformans; experiment: Antifungal activity against Cryptococcus neoformans ATCC 32264 at 0.81uM after 48 hrs relative to amphotericin B; settings: ATCC 32264, 48 h; procedure, shortened: as §2
[11] = system: Candida albicans; experiment: Antifungal activity against Candida albicans 10231 at 100 uM after 24hrs relative to amphotericin B; procedure, shortened: as §1
[12] = system: Cryptococcus neoformans; experiment: Antifungal activity against Cryptococcus neoformans ATCC 32264 at 25 uM after 48 hrs relative to amphotericin B; settings: ATCC 32264, 48 h; procedure, shortened: as §2
[13] = system: Cryptococcus neoformans; experiment: Antifungal activity against Cryptococcus neoformans ATCC 32264 at 12.5 uM after 48 hrs relative to amphotericin B; settings: ATCC 32264, 48 h; procedure, shortened: as §2
[14] = system: Cryptococcus neoformans; experiment: Antifungal activity against Cryptococcus neoformans ATCC 32264 at 50 uM after 48 hrs relative to amphotericin B; settings: ATCC 32264, 48 h; procedure, shortened: as §2

## H-HYKWGRFV-NH2
[1]
  inhibition at 200 µM: 11%
[2]
  inhibition at 1.62 µM: 21%
[3]
  inhibition at 200 µM: 23%
[4]
  inhibition at 100 µM: 47%
[5]
  inhibition at 200 µM: 89%
[6]
  inhibition at 0.4 µM: 0%
[7]
  inhibition at 100 µM: 0%
[8]
  inhibition at 3.25 µM: 17%
[9]
  inhibition at 6.25 µM: 19%
[10]
  inhibition at 0.81 µM: 2%
[11]
  inhibition at 100 µM: 0%

## H-HYKWGKFV-NH2
[1]
  inhibition at 200 µM: 0%
[12]
  inhibition at 25 µM: 38%
[2]
  inhibition at 1.62 µM: 0%
[3]
  inhibition at 200 µM: 1%
[4]
  inhibition at 100 µM: 25%
[5]
  inhibition at 200 µM: 41%
[13]
  inhibition at 12.5 µM: 34%
[6]
  inhibition at 0.4 µM: 0%
[7]
  inhibition at 100 µM: 0%
[14]
  inhibition at 50 µM: 43%
[8]
  inhibition at 3.25 µM: 0%
[9]
  inhibition at 6.25 µM: 0%
[10]
  inhibition at 0.81 µM: 0%
[11]
  inhibition at 100 µM: 0%

## H-HFRWGKPV-NH2
[1]
  inhibition at 200 µM: 0%
[12]
  inhibition at 25 µM: 0%
[2]
  inhibition at 1.62 µM: 0%
[3]
  inhibition at 200 µM: 0%
[4]
  inhibition at 100 µM: 9%
[5]
  inhibition at 200 µM: 24%
[13]
  inhibition at 12.5 µM: 0%
[6]
  inhibition at 0.4 µM: 0%
[7]
  inhibition at 100 µM: 0%
[14]
  inhibition at 50 µM: 0%
[8]
  inhibition at 3.25 µM: 0%
[9]
  inhibition at 6.25 µM: 0%
[10]
  inhibition at 0.81 µM: 0%
[11]
  inhibition at 100 µM: 0%

## H-HFKWGKFV-NH2
[1]
  inhibition at 200 µM: 72%
[12]
  inhibition at 25 µM: 0%
[2]
  inhibition at 1.62 µM: 0%
[3]
  inhibition at 200 µM: 22%
[4]
  inhibition at 100 µM: 38%
[5]
  inhibition at 200 µM: 97%
[13]
  inhibition at 12.5 µM: 0%
[6]
  inhibition at 0.4 µM: 0%
[7]
  inhibition at 100 µM: 0%
[8]
  inhibition at 3.25 µM: 0%
[9]
  inhibition at 6.25 µM: 0%
[10]
  inhibition at 0.81 µM: 0%
[11]
  inhibition at 100 µM: 0%

## H-HFKWGKYV-NH2
[1]
  inhibition at 200 µM: 15%
[12]
  inhibition at 25 µM: 49%
[2]
  inhibition at 1.62 µM: 33%
[3]
  inhibition at 200 µM: 0%
[4]
  inhibition at 100 µM: 50%
[5]
  inhibition at 200 µM: 83%
[13]
  inhibition at 12.5 µM: 40%
[6]
  inhibition at 0.4 µM: 26%
[7]
  inhibition at 100 µM: 0%
[14]
  inhibition at 50 µM: 50%
[8]
  inhibition at 3.25 µM: 36%
[9]
  inhibition at 6.25 µM: 31%
[10]
  inhibition at 0.81 µM: 31%
[11]
  inhibition at 100 µM: 0%

## H-HFRWGRFV-NH2
[1]
  inhibition at 200 µM: 80%
[12]
  inhibition at 25 µM: 26%
[2]
  inhibition at 1.62 µM: 11%
[3]
  inhibition at 200 µM: 64%
[4]
  inhibition at 100 µM: 72%
[5]
  inhibition at 200 µM: 94%
[13]
  inhibition at 12.5 µM: 26%
[6]
  inhibition at 0.4 µM: 7%
[7]
  inhibition at 100 µM: 1%
[14]
  inhibition at 50 µM: 67%
[8]
  inhibition at 3.25 µM: 12%
[9]
  inhibition at 6.25 µM: 18%
[10]
  inhibition at 0.81 µM: 10%
[11]
  inhibition at 100 µM: 1%

## H-HYRWGKFV-NH2
[1]
  inhibition at 200 µM: 10%
[12]
  inhibition at 25 µM: 24%
[2]
  inhibition at 1.62 µM: 5%
[3]
  inhibition at 200 µM: 1%
[4]
  inhibition at 100 µM: 21%
[5]
  inhibition at 200 µM: 35%
[13]
  inhibition at 12.5 µM: 21%
[6]
  inhibition at 0.4 µM: 0%
[7]
  inhibition at 100 µM: 0%
[14]
  inhibition at 50 µM: 37%
[8]
  inhibition at 3.25 µM: 16%
[9]
  inhibition at 6.25 µM: 16%
[10]
  inhibition at 0.81 µM: 0%
[11]
  inhibition at 100 µM: 0%

## H-HYKWGKYV-NH2
[1]
  inhibition at 200 µM: 0%
[12]
  inhibition at 25 µM: 22%
[3]
  inhibition at 200 µM: 3%
[4]
  inhibition at 100 µM: 42%
[5]
  inhibition at 200 µM: 63%
[13]
  inhibition at 12.5 µM: 19%
[7]
  inhibition at 100 µM: 0%
[14]
  inhibition at 50 µM: 39%
[9]
  inhibition at 6.25 µM: 10%
[11]
  inhibition at 100 µM: 0%

## H-HFRWGKFV-NH2
[1]
  inhibition at 200 µM: 61%
[12]
  inhibition at 25 µM: 2%
[2]
  inhibition at 1.62 µM: 0%
[3]
  inhibition at 200 µM: 19%
[4]
  inhibition at 100 µM: 15%
[5]
  inhibition at 200 µM: 77%
[13]
  inhibition at 12.5 µM: 0%
[6]
  inhibition at 0.4 µM: 0%
[7]
  inhibition at 100 µM: 9%
[14]
  inhibition at 50 µM: 15%
[8]
  inhibition at 3.25 µM: 0%
[9]
  inhibition at 6.25 µM: 0%
[10]
  inhibition at 0.81 µM: 0%
[11]
  inhibition at 100 µM: 5%

## H-HFRWGKYV-NH2
[1]
  inhibition at 200 µM: 43%
[12]
  inhibition at 25 µM: 41%
[2]
  inhibition at 1.62 µM: 6%
[3]
  inhibition at 200 µM: 21%
[4]
  inhibition at 100 µM: 58%
[5]
  inhibition at 200 µM: 99%
[13]
  inhibition at 12.5 µM: 28%
[6]
  inhibition at 0.4 µM: 0%
[7]
  inhibition at 100 µM: 0%
[14]
  inhibition at 50 µM: 56%
[8]
  inhibition at 3.25 µM: 10%
[9]
  inhibition at 6.25 µM: 24%
[10]
  inhibition at 0.81 µM: 0%
[11]
  inhibition at 100 µM: 0%
